IC50 and Activity data for five compounds are collected here from ChEMBL document CHEMBL1799990, “Triazole and dihydroimidazole alkaloids from the marine sediment-derived fungus Penicillium paneum SD-44” (J Nat Prod, 2011).

Each structure is given as a SMILES string. The source made the active and inactive calls. The calls are words filed in the database; no cut-off is given here.

The test system of one assay is SMMC-7721. The assay is described as follows: Cytotoxicity against human SMMC7721 cells. Type of assay: functional, cell-based.
The subject of a further assay is A549. Briefly: Cytotoxicity against human A549 cells. Type of assay: functional, cell-based.
Another assay concerns Bel-7402. Briefly: Cytotoxicity against human Bel7402 cells. Type of assay: functional, cell-based.
The test system of a further assay is Staphylococcus aureus. Briefly: Antibacterial activity against Staphylococcus aureus by disk diffusion method. Type of assay: functional, organism-based. A digest of the protocol:
(§1)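 Disk diffusion assay against the two bacteria, run alongside chloramphenicol as the positive control.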

A further assay concerns Escherichia coli. The assay is described as follows: Antibacterial activity against Escherichia coli by disk diffusion method. Type of assay: functional, organism-based. A digest of the protocol: as §1
The subject of the next assay is Alternaria brassicae. The assay is described as follows: Antifungal activity against Alternaria brassicae by disk diffusion method. Type of assay: functional. In a few lines: (§2)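 Disk diffusion assay against the five plant-pathogenic fungi, run alongside amphotericin B as the positive control.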
A general note: In agar diffusion tests the substance spreads into inoculated agar from a disc or well.

The test system of assay [1] is Fusarium oxysporum f. sp. vasinfectum. The assay is described as follows: Antifungal activity against Fusarium oxysporum f. sp. vasinfectum by disk diffusion method. Type of assay: functional, organism-based. In a few lines: as §2
The nature of assay [2]: Antifungal activity against Coniella diplodiella by disk diffusion method. Type of assay: functional. In a few lines:
as §2

Assay [3] has as its system Botryosphaeria berengeriana. The assay is described as follows: Antifungal activity against Physalospora pyricola by disk diffusion method. Type of assay: functional, organism-based. A digest of the protocol:
as §2

The next assay deals with Aspergillus niger. Briefly: Antifungal activity against Aspergillus niger by disk diffusion method. Type of assay: functional, organism-based. A digest of the protocol:
as §2

By IC50 is commonly meant the concentration at which inhibition is half-maximal. Lower therefore signals greater potency in that assay.

Regarding `O=c1[nH]cc(F)c(=O)[nH]1` [FLUOROURACIL], the results for the IC50 with SMMC-7721, with A549 and in the assay with Bel-7402 were 13 µM, 13.7 µM and 21.8 µM, respectively.

In the case of `O=C(c1ccc(O)cc1)c1nc2ccccc2c(=O)[nH]1`, the outcome (in the assay with Staphylococcus aureus; in the assay with Escherichia coli; with Alternaria brassicae; in assay [1]; in assay [2]; in [3]) was inactive. Moreover, in the assay with Aspergillus niger, the outcome was inactive.

`O=C(O)c1ccccc1-n1ncnc1Cc1ccc(O)cc1` [PENIPANOID A] displayed an IC50 with SMMC-7721 of 54.2 µM. The result (in the assay with Staphylococcus aureus; in the assay with Escherichia coli; with Alternaria brassicae; in [1]; in assay [2]; in assay [3]) was inactive. The outcome with Aspergillus niger was inactive.

As to `O=c1[nH]c(Cc2ccc(O)cc2)nc2ccccc12`, the IC50 in the assay with A549 came to 17.5 µM; in the assay with Bel-7402, 19.8 µM. For the same compound, the result (with Staphylococcus aureus; in the assay on Escherichia coli; in the assay on Alternaria brassicae; in [1]; in [2]; in [3]) was inactive. The result in the assay on Aspergillus niger was inactive.

As to `O=C1N[C@H]2[C@H](c3ccc(O)cc3)N=CN2c2ccccc21`, the result (with Staphylococcus aureus; with Escherichia coli; in the assay with Alternaria brassicae; in assay [1]; in assay [2]; in assay [3]) was inactive. Moreover, the result in the assay on Aspergillus niger was inactive.
